Assays:
[1] = test system: Staphylococcus aureus; test: Inhibition of biofilm formation in methicillin-resistant Staphylococcus aureus BAA 44 at 150 uM after 24 hrs by crystal violet staining-based assay relative to control; format: functional; conditions: BAA 44, 24 h
Outline: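 Static biofilm development in MRSA, read out by crystal violet staining against an untreated control. Initial screen at 150 μM. Inhibitors then went to dose-response, with IC50 taken as the concentration giving 50% inhibition of biofilm growth. Induction was judged at 50 μM: under 50% induction counted as "inducer", over 50% as "strong inducer".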

[2] = test system: Staphylococcus aureus; test: Antimicrobial activity against Staphylococcus aureus 29213 assessed as effect on planktonic growth at IC50 after 2 to 24 hrs; format: organism-based; conditions: in vivo
[3] = test system: Acinetobacter baumannii; test: Antimicrobial activity against Acinetobacter baumannii 19606 assessed as effect on planktonic growth at IC50 after 2 to 24 hrs by colony count method; parameters: species or system ATCC 19606
[4] = test system: Escherichia coli; test: Antimicrobial activity against Escherichia coli K-12 ER2718 assessed as effect on planktonic growth at 50 uM after 2 to 24 hrs; format: organism-based
Outline: (§1)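 Growth curve analysis of planktonic bacteria with each biofilm inducer at 50 μM, used to assess toxicity.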

[5] = test system: Escherichia coli; test: Antimicrobial activity against Escherichia coli K-12 ER2718 assessed as effect on planktonic growth at PC75 after 2 to 24 hrs; format: organism-based; conditions: in vivo
[6] = test system: Staphylococcus aureus; test: Antimicrobial activity against Staphylococcus aureus 29213 assessed as effect on planktonic growth at IC50 after 2 to 24 hrs by colony count method; format: organism-based; conditions: in vivo
[7] = test system: Staphylococcus aureus; test: Inhibition of biofilm formation in Staphylococcus aureus 29213 after 24 hrs by crystal violet staining-based assay; format: functional, organism-based; conditions: Staphylococcus aureus, 29213, 24 h
Outline: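 Compounds active in the 150 μM screen were taken into dose-response studies under static conditions with a crystal violet read-out. IC50 is the concentration that inhibits 50% of biofilm growth relative to an untreated control.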

[8] = test system: Staphylococcus aureus; test: Antimicrobial activity against methicillin-resistant Staphylococcus aureus BAA 44 assessed as effect on planktonic growth at IC50 after 2 to 24 hrs by colony count method; format: organism-based; conditions: in vivo
[9] = test system: Acinetobacter baumannii; test: Inhibition of biofilm formation in Acinetobacter baumannii 19606 at 150 uM after 24 hrs by crystal violet staining-based assay relative to control; format: functional; conditions: ATCC 19606 = CIP 70.34 = JCM 6841, 24 h
[10] = test system: Escherichia coli; test: Antimicrobial activity against Escherichia coli K-12 ER2718 assessed as effect on planktonic growth at PC50 after 2 to 24 hrs; format: organism-based
[11] = test system: Escherichia coli; test: Antimicrobial activity against Escherichia coli K-12 ER2718 assessed as effect on planktonic growth at IC50 after 2 to 24 hrs; format: organism-based
[12] = test system: Acinetobacter baumannii; test: Antimicrobial activity against Acinetobacter baumannii 19606 assessed as effect on planktonic growth at IC50 after 2 to 24 hrs; parameters: species or system ATCC 19606
[13] = test system: Escherichia coli; test: Antimicrobial activity against Escherichia coli K-12 ER2718 assessed as effect on planktonic growth at IC50 after 2 to 24 hrs by colony count method; format: organism-based
[14] = test system: Escherichia coli; test: Antimicrobial activity against Escherichia coli K-12 ER2718 assessed as effect on planktonic growth at PC75 after 2 to 24 hrs by colony count method; format: organism-based; conditions: in vivo
[15] = test system: Escherichia coli; test: Induction of biofilm formation in Escherichia coli K-12 ER2718 assessed as concentration required for 50% promotion of biofilm formation after 24 hrs by crystal violet staining-based assay; format: functional
Outline: (§2)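 For strong inducers of E. coli biofilm, dose-response curves were run in the static crystal violet assay. PC25, PC50 and PC75 are the concentrations promoting biofilm formation by 25%, 50% and 75%.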

[16] = test system: Escherichia coli; test: Induction of biofilm formation in Escherichia coli K-12 ER2718 at 50 uM after 24 hrs by crystal violet staining-based assay relative to control; format: functional
Outline: (§3)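 Static biofilm assay with compounds at 50 μM and crystal violet read-out, relative to an untreated control. Compounds increasing biofilm by less than 50% were called inducers, and by more than 50% strong inducers.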

[17] = test system: Escherichia coli; test: Induction of biofilm formation in Escherichia coli K-12 ER2718 assessed as concentration required for 25% promotion of biofilm formation after 24 hrs by crystal violet staining-based assay; format: functional; outline: as §2
[18] = test system: Escherichia coli; test: Induction of biofilm formation in Escherichia coli K-12 ER2718 assessed as concentration required for 75% promotion of biofilm formation after 24 hrs by crystal violet staining-based assay; format: functional; outline: as §2
[19] = test system: Escherichia coli; test: Antimicrobial activity against Escherichia coli K-12 ER2718 assessed as effect on planktonic growth at PC50 after 2 to 24 hrs by colony count method; format: organism-based; conditions: in vivo
[20] = test system: Staphylococcus aureus; test: Antimicrobial activity against methicillin-resistant Staphylococcus aureus BAA 44 assessed as effect on planktonic growth at IC50 after 2 to 24 hrs; format: organism-based; conditions: in vivo
[21] = test system: Escherichia coli; test: Antimicrobial activity against Escherichia coli K-12 ER2718 assessed as effect on planktonic growth at PC25 after 2 to 24 hrs by colony count method; format: organism-based
[22] = test system: Escherichia coli; test: Antimicrobial activity against Escherichia coli K-12 ER2718 assessed as effect on planktonic growth at PC25 after 2 to 24 hrs; format: organism-based
[23] = test system: Acinetobacter baumannii; test: Antimicrobial activity against Acinetobacter baumannii 19606 assessed as effect on planktonic growth at PC50 after 2 to 24 hrs; parameters: species or system ATCC 19606
[24] = test system: Acinetobacter baumannii; test: Antimicrobial activity against Acinetobacter baumannii 19606 assessed as effect on planktonic growth at PC75 after 2 to 24 hrs; parameters: species or system ATCC 19606
[25] = test system: Acinetobacter baumannii; test: Antimicrobial activity against Acinetobacter baumannii 19606 assessed as effect on planktonic growth at PC25 after 2 to 24 hrs by colony count method; parameters: species or system ATCC 19606
[26] = test system: Acinetobacter baumannii; test: Antimicrobial activity against Acinetobacter baumannii 19606 assessed as effect on planktonic growth at PC25 after 2 to 24 hrs; parameters: species or system ATCC 19606
[27] = test system: Acinetobacter baumannii; test: Antimicrobial activity against Acinetobacter baumannii 19606 assessed as effect on planktonic growth at PC75 after 2 to 24 hrs by colony count method; parameters: species or system ATCC 19606
[28] = test system: Acinetobacter baumannii; test: Antimicrobial activity against Acinetobacter baumannii 19606 assessed as effect on planktonic growth at PC50 after 2 to 24 hrs by colony count method; parameters: species or system ATCC 19606
[29] = test system: Acinetobacter baumannii; test: Antimicrobial activity against Acinetobacter baumannii 19606 assessed as effect on planktonic growth at 50 uM after 2 to 24 hrs; parameters: species or system ATCC 19606; outline: as §1
[30] = test system: Acinetobacter baumannii; test: Induction of biofilm formation in Acinetobacter baumannii 19606 at 50 uM after 24 hrs by crystal violet staining-based assay relative to control; format: functional, ATCC 19606 = CIP 70.34 = JCM 6841; outline: as §3
[31] = test system: Staphylococcus aureus; test: Antimicrobial activity against Staphylococcus aureus 29213 assessed as effect on planktonic growth at PC25 after 2 to 24 hrs; format: organism-based; conditions: in vivo
[32] = test system: Staphylococcus aureus; test: Antimicrobial activity against Staphylococcus aureus 29213 assessed as effect on planktonic growth at PC75 after 2 to 24 hrs; format: organism-based; conditions: in vivo
[33] = test system: Staphylococcus aureus; test: Induction of biofilm formation in Staphylococcus aureus 29213 at 50 uM after 24 hrs by crystal violet staining-based assay relative to control; format: functional; outline: as §3
[34] = test system: Staphylococcus aureus; test: Antimicrobial activity against Staphylococcus aureus 29213 assessed as effect on planktonic growth at PC75 after 2 to 24 hrs by colony count method; format: organism-based; conditions: in vivo
[35] = test system: Staphylococcus aureus; test: Antimicrobial activity against Staphylococcus aureus 29213 assessed as effect on planktonic growth at 50 uM after 2 to 24 hrs; format: organism-based; outline: as §1
[36] = test system: Staphylococcus aureus; test: Antimicrobial activity against Staphylococcus aureus 29213 assessed as effect on planktonic growth at PC25 after 2 to 24 hrs by colony count method; format: organism-based; conditions: in vivo
[37] = test system: Staphylococcus aureus; test: Antimicrobial activity against Staphylococcus aureus 29213 assessed as effect on planktonic growth at PC50 after 2 to 24 hrs; format: organism-based; conditions: in vivo
[38] = test system: Staphylococcus aureus; test: Antimicrobial activity against Staphylococcus aureus 29213 assessed as effect on planktonic growth at PC50 after 2 to 24 hrs by colony count method; format: organism-based; conditions: in vivo
[39] = test system: Staphylococcus aureus; test: Inhibition of biofilm formation in Staphylococcus aureus 29213 at 150 uM after 24 hrs by crystal violet staining-based assay relative to control; format: functional; conditions: Staphylococcus aureus, 29213, 24 h

Structure (SMILES)	inhibition at 150 µM [1]	Activity [2]	Activity [3]	Activity [4]	Activity [5]	Activity [6]	IC50 [7]	Activity [8]	Activity [10]	Activity [11]	Activity [12]	Activity [13]	Activity [14]	Activity [15]	Activity [16]	Activity [17]	Activity [19]	Activity [20]	Activity [21]	Activity [22]	further results
CCCCCc1ccc(C(=O)NCCn2cc(Cc3c[nH]c4ccccc34)nn2)cc1	< 5%	Non-toxic	Non-toxic	Non-toxic	Non-toxic	Non-toxic	44.4 µM	Non-toxic	Non-toxic	Non-toxic	Non-toxic	Non-toxic	Non-toxic	74.8 µM	>50%	48.3 µM	Non-toxic	Non-toxic	Non-toxic	Non-toxic	inhibition at 150 µM [9]: < 5%; Activity [18]: 111.6 µM
CCCCCCCc1ccc(C(=O)NCCn2cc(Cc3csc4ccccc34)nn2)cc1	< 5%	Non-toxic	Non-toxic	Non-toxic	Non-toxic	Non-toxic	83 µM	Non-toxic	Non-toxic	Non-toxic	Non-toxic	Non-toxic	Non-toxic	56.3 µM	>50%	22.2 µM	Non-toxic	Non-toxic	Non-toxic	Non-toxic	Activity [23]: Non-toxic; Activity [24]: Non-toxic; Activity [25]: Non-toxic; Activity [26]: Non-toxic; Activity [27]: Non-toxic; Activity [28]: Non-toxic; Activity [18]: 93.8 µM; Activity [29]: Non-toxic; Activity [30]: <50%
O=C(Cn1cc(Cc2csc3ccccc23)nn1)Nc1ccccc1	20%	Non-toxic	Non-toxic	Non-toxic	Non-toxic	Non-toxic	215 µM	Non-toxic	Non-toxic	Non-toxic	Non-toxic	Non-toxic	Non-toxic	–	<50%	–	Non-toxic	Non-toxic	Non-toxic	Non-toxic	Activity [23]: Non-toxic; Activity [24]: Non-toxic; Activity [25]: Non-toxic; Activity [26]: Non-toxic; Activity [27]: Non-toxic; Activity [28]: Non-toxic; Activity [29]: Non-toxic; Activity [30]: <50%
O=C(NCCn1cc(Cc2c(Br)[nH]c3ccccc23)nn1)c1ccccc1F	20%	Non-toxic	Non-toxic	Non-toxic	Non-toxic	Non-toxic	–	Non-toxic	Non-toxic	Non-toxic	Non-toxic	Non-toxic	Non-toxic	–	<50%	–	Non-toxic	Non-toxic	Non-toxic	Non-toxic	Activity [31]: Non-toxic; Activity [23]: Non-toxic; Activity [32]: Non-toxic; Activity [24]: Non-toxic; Activity [33]: <50%; Activity [25]: Non-toxic; Activity [34]: Non-toxic; Activity [35]: Non-toxic; Activity [26]: Non-toxic; Activity [36]: Non-toxic; Activity [37]: Non-toxic; Activity [27]: Non-toxic; Activity [28]: Non-toxic; Activity [38]: Non-toxic; Activity [29]: Non-toxic; Activity [30]: <50%
CCCCCc1ccc(C(=O)NCCn2cc(Cc3csc4ccccc34)nn2)cc1	< 5%	Non-toxic	Non-toxic	Non-toxic	Non-toxic	Non-toxic	–	Non-toxic	Non-toxic	Non-toxic	Non-toxic	Non-toxic	Non-toxic	99.8 µM	>50%	26.7 µM	Non-toxic	Non-toxic	Non-toxic	Non-toxic	inhibition at 150 µM [9]: < 5%; Activity [18]: 151.9 µM; inhibition at 150 µM [39]: < 5%
CCCCCCCc1ccc(C(=O)NCCn2cc(Cc3c[nH]c4ccccc34)nn2)cc1	< 5%	Non-toxic	Non-toxic	Non-toxic	Non-toxic	Non-toxic	175 µM	Non-toxic	Non-toxic	Non-toxic	Non-toxic	Non-toxic	Non-toxic	80.7 µM	>50%	50.5 µM	Non-toxic	Non-toxic	Non-toxic	Non-toxic	inhibition at 150 µM [9]: 30%; Activity [18]: 119.7 µM
